# Assay outcomes from PubChem BioAssay.
# Sampled rows, rich in hits. Any-hit rate of the full collection: about 3.3%.
# rCAG RNA binder: binders of r(CAG) RNA repeats, primary screen, biochemical, fluorescence; r(CAG) RNA repeat, TO-PRO-1 dye displacement fluorescence; inhibition, % at 3 µM; 370,000 tested, 1.3% active;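 active = inhibition above the plate cutoff, the mean of all test compounds on that plate plus 3 SD, cut at about 35% in these data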;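 also: higher means more dye released from RNA so lower well fluorescence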
# TCR-CD3 inh: inhibitors of human TCR-CD3 interaction, primary screen, biochemical, fluorescence, TAMRA-labeled TCR probe; 360,000 tested, 0.37% active; inhibition, % at 9.4 µM;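 also: recombinant mutant TCR 2C K166C tagged with TAMRA read by polarization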
# SIAE inh: human SIAE inhibitors, primary screen, biochemical, fluorescence polarization, FP-Rh probe, 1536-well HTS. SIAE FP-Rh probe binding. inhibition, % at 9.66 µM. 370,000 tested, 0.69% active;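 active = inhibition above a cutoff: mean of compounds within the control limits plus 3 SD of those, cut at about 17% in these data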
# ABHD4 inh: ABHD4 inhibitors, primary screen, biochemical, fluorescence polarization, mouse | 370,000 tested, 0.54% active | AID 720543, 2013 | purified mABHD4, FP-Rh probe fluorescence polarization | inhibition, % at 8.92 µM;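 active = inhibition exceeding the mean over every tested compound plus 3 SD, cut at about 30% in these data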
# Target sequence (Q8VD66 whole entry, looked up): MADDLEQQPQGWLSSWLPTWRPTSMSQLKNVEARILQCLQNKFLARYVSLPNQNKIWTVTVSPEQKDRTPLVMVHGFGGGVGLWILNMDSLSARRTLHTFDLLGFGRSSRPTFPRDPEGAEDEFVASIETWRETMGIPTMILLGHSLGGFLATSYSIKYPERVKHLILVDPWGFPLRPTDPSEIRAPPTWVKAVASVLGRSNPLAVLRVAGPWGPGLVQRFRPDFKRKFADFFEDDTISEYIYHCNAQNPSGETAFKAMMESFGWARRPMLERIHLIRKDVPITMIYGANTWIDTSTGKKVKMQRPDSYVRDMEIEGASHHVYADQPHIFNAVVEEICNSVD
#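 Test system: mABHD4 protein; Read-out basis: % inhibition; Incubation: 45 min + 60 min at 25 °C; Repeats: single replicate; Technique: fluorescence polarization with parallel and perpendicular emission, 525/598 nm; Compound: 8.92 µM, single dose; Benchmarks: full inhibition S159A mutant plus DMSO, zero as sample-well median.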
# PRMT1 FP inh: PRMT1 methyltransferase inhibitors, primary screen, biochemical, fluorescence polarization. 370,000 tested, 1.3% active. AID 652257, 2013. inhibition, % at 2.79 µM. recombinant PRMT1, activity-based probe fluorescence polarization. Protein arginine N-methyltransferase 1 (Homo sapiens), Q99873;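 active = inhibition above about 21% made by adding two undisclosed values, limit read from the data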
# BSA probe FL: compounds interfering with TAMRA-BSA probe, counter-screen for TCR-CD3 interaction inhibitor project, biochemical, fluorescence, TAMRA-labeled BSA. AID 652035, 2013. 1,200 tested, 10% active. inhibition, % at 9.4 µM. shares compounds with TCR-CD3 inh. TAMRA-labeled BSA probe fluorescence counterscreen; in the data active = inhibition above about 23%
# TCR-CD3 inh conf: TCR-CD3 interaction inhibitors, retest, confirmation, biochemical, fluorescence, TAMRA-labeled TCR probe. TAMRA-labeled TCR probe fluorescence binding assay. shares compounds with TCR-CD3 inh. 1,200 tested, 48% active. AID 652036, 2013. inhibition, % at 9.4 µM
# A number is an active result; i = inactive; nt = no result given. Rule as the data show it, unless noted: active = inhibition above about 19%; inactive = the rest.
SMILES,rCAG RNA binder,TCR-CD3 inh,SIAE inh,ABHD4 inh,PRMT1 FP inh,BSA probe FL,TCR-CD3 inh conf
Cc1cc(NS(=O)(=O)c2ccc(NC(=S)NC(=O)c3cccnc3)cc2)no1,i,46,i,i,i,i,i
O=C1C2C(C(=O)N1/N=C/c1cc([N+](=O)[O-])ccc1O)C1C=CC2C12CC2 (stereo unspecified),i,i,i,i,i,nt,nt
CCOc1ccc(CNc2ccc(S(N)(=O)=O)cc2)cc1,i,152,i,i,i,i,i
CC1(C(=O)NS(=O)(=O)c2ccccc2)CCN1C(=O)Cc1ccccc1 (stereo unspecified),i,i,i,i,i,nt,nt
C=CCN1C(C(=O)OC)CN(Cc2cn(Cc3ccc(Cl)cc3)nn2)CCS1(=O)=O (stereo unspecified),i,nt,i,i,i,nt,nt
N#Cc1c(-c2ccccc2)c(-c2ccccc2)nn(CC(=O)NNC(=O)Nc2ccc(Cl)c(Cl)c2)c1=O,i,30,i,i,i,i,45
NC(=O)[C@H]1CC2(CC(c3cccc(NC(=O)COc4ccc(Cl)cc4)c3)=NO2)CN1C(=O)C(c1ccccc1)c1ccccc1 (stereo partly specified),i,32,i,i,i,i,23
CCCC1CCC2(CC1)CCC2OC(=O)Nc1cc(C)cc(C)c1 (stereo unspecified),nt,nt,i,i,i,nt,nt
COc1ccc(C(=O)NNC(=S)NC(=O)c2cccnc2)cc1,i,38,i,i,i,i,37
C[C@H](CO)N1C[C@H](C)[C@@H](CN(C)S(=O)(=O)c2ccccc2)Oc2ccc(NC(=O)Nc3ccc(C(F)(F)F)cc3)cc2C1=O,i,28,i,i,i,i,i
O=C(N/N=C/c1cc(Br)cc(Cl)c1O)c1ccc2c(c1)OCO2,i,38,i,i,i,i,29
CC(Sc1ccc(Cl)cc1)C(=O)NNC(=O)c1ccccc1O (stereo unspecified),i,30,i,i,i,i,19
O=C(CSc1nnc(CNC(=O)c2ccco2)o1)Nc1ccccc1,i,i,i,i,i,nt,nt
Cc1oc2c(c(C)cc3oc(=O)c(CC(=O)N[C@@H](C)C(=O)O)c(C)c32)c1C,i,i,i,i,i,nt,nt
CC(=O)c1ccc(NC(=O)c2cc(Cl)nc3ccccc23)cc1,i,62,i,i,i,i,i
COc1ccc(S[C@]2(C(=O)N3CCN(C(C)=O)CC3)CC(=O)N(C(=O)CCc3ccccc3)[C@@H]2c2ccc(OC)cc2)cc1,i,nt,i,i,i,nt,nt
Cn1c(SC/C=C/c2ccccc2)nnc1-c1cccnc1,i,nt,i,i,i,nt,nt
Cc1ccc(NC(=O)CN(C)C(=O)c2cccc(-n3cccc3)c2)cc1,i,22,i,i,i,i,i
COc1ccccc1OC(=O)c1ccc2nsnc2c1,i,21,i,i,i,i,i
Cc1ccccc1OCc1nc(-c2ccc(NC(=O)c3cccs3)cc2)no1,i,28,i,i,i,i,i
O=S(=O)(c1ccc(Cl)cc1)N1CCSC1c1ccco1 (stereo unspecified),i,i,i,i,i,nt,nt
O=C(CCNS(=O)(=O)c1ccccc1)NCCCSc1ccccc1,i,i,i,i,i,nt,nt
CN1CCC(OC(c2ccccc2)c2ccc(Cl)cc2)C1 (stereo unspecified),i,31,i,i,i,i,i
Cc1ccc(NC(=O)CSCc2ccco2)cc1,i,i,i,i,i,nt,nt
COc1ccccc1C(=O)Nc1ccc(N2CCCCC2)cc1,i,i,i,i,i,nt,nt
SMILES,rCAG RNA binder,TCR-CD3 inh,SIAE inh,ABHD4 inh,PRMT1 FP inh,BSA probe FL,TCR-CD3 inh conf
O=C(NCCN1CCOCC1)c1cccc2c1C(=O)c1ccc(N3CCCC3)cc1S2(=O)=O,i,i,i,i,i,nt,nt
CCCCCCC/C=C(\C)[C@@H](O)[C@@H](C)C(=O)N1CCC[C@@H]1C(=O)O,nt,nt,i,i,i,nt,nt
CC(C)(C)c1ccc(C(=O)NCC(=O)NNC(=O)c2ccccc2O)cc1,i,35,i,i,i,i,22
CC(=O)Nc1cccc(C(=O)Nc2ccccc2C(=O)O)c1,i,i,i,i,i,nt,nt
COc1ccc([N+](=O)[O-])cc1NC(=S)NC(C)=O,i,i,i,i,i,nt,nt
CN(C)S(=O)(=O)c1cccc(NC(=O)COC(=O)c2cccc(S(=O)(=O)N3CCc4ccccc4C3)c2)c1,i,42,i,i,i,26,54
CCC1=NN(C(=O)c2ccccc2O)C(O)(c2ccccc2)C1 (stereo unspecified),i,40,i,i,i,i,30
CSCCC(NC(=O)c1ccccc1Cl)C(=O)NNC(=O)c1ccccc1O (stereo unspecified),i,29,i,i,i,i,i
O=[N+]([O-])C1=CC=C2C(=NC3(CCCCC3)N2O)C1=NC1CCCCC1,i,56,i,i,i,i,i
COc1ccc(C(=O)NNC(=S)NC(=O)c2cccs2)cc1,i,23,i,i,i,i,30
CNC(=S)NNC(=O)c1cccn(Cc2ccc(Cl)cc2Cl)c1=O,i,27,i,i,i,i,26
Cc1ccc(NC(=O)/C(=C\c2ccco2)NC(=O)c2ccco2)cc1,i,i,i,i,i,nt,nt
COC(=O)C1CN(Cc2cn(CCOC(C)=O)nn2)CCS(=O)(=O)N1Cc1ccc(F)cc1 (stereo unspecified),i,nt,i,i,i,nt,nt
Cc1ccc(CN2CCCCC(NC(=O)Nc3ccccc3)C2=O)cc1 (stereo unspecified),i,nt,i,i,i,nt,nt
O=S(=O)(Nc1cccc(S(=O)(=O)N2CCCCCC2)c1)c1ccccc1,i,i,i,i,i,nt,nt
COc1ccccc1/C=N/NC(=O)c1ccc(N(C)S(=O)(=O)c2ccccc2)cc1,i,23,i,i,i,i,i
CCOc1ccc(S(=O)(=O)NCCC(=O)NCCCSc2ccccc2)cc1,i,43,i,i,i,i,i
CCOC(=O)c1c(-c2ccccc2)csc1NC(=O)/C(C#N)=C/c1ccc(OC)c(OC)c1,i,i,i,i,i,nt,nt
O=C(CSc1ncnc2sc3c(c12)CCCC3)Nc1ccc(Oc2ccccc2)cc1,i,nt,i,i,i,nt,nt
CCOc1cc(/C=N/N=C(N)N)ccc1OCc1ccc(Cl)cc1,i,i,i,i,i,nt,nt
O=C(CC1C(=O)NCCN1Cc1cccc(F)c1)NCCCCCN1CCOCC1 (stereo unspecified),i,20,i,i,i,i,i
O=C1OC(c2cccs2)=N/C1=C/c1ccc(-c2cccc(C(=O)O)c2)o1,i,i,i,i,i,nt,nt
